This note sets out measurements from ChEMBL document CHEMBL1129055, “Synthesis, in vitro antiviral evaluation, and stability studies of bis(S-acyl-2-thioethyl) ester derivatives of 9-[2-(phosphonomethoxy)ethyl]adenine (PMEA) as potential PMEA prodrugs with improved oral bioavailability” (J Med Chem, 1996).

A short description of data set [1]: Half-life in culture medium. In kind it is ADME.
Data set [2] in a line: Partition coefficient (logP). In kind it is physicochemical. The settings on record: octanol/water. In short, it runs like this:
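Octanol/water partition coefficient (logP) determined by HPLC using a microscale method adapted from earlier work on nucleoside analogues.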

For data set [3], the system named is CEM-SS. Description: (§1) Compound was tested for antiviral activity against the CEM-SS cell lines infected with HIV-1. Format: functional, cell-based. As to conditions: Homo sapiens. The gist of the method:
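CEM-SS cells infected with 100 TCID50 HIV-LAI for 30 min, unbound virus removed by two washes, then cultured 5 days with graded compound concentrations. Virus production quantified as reverse transcriptase activity in culture supernatant. EC50 derived from median effect plot of dose-effect data.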

The subject of data set [4] is CEM-SS. The data set is described as §1. In kind it is functional. As to conditions: Homo sapiens.
The subject of data set [5] is MRC5. The data set can be described thus: Compound was tested for antiviral activity against the MRC-5 cells infected with HSV-2. In kind it is functional, cell-based. The settings on record: Homo sapiens. The gist of the method:
(§2)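 Confluent cells in MEM with 5% FBS infected with 100 CCID50 virus (HSV-1 strain F or HSV-2 strain G) for 1 h at 37 °C, then exposed to compound from 1 mM to 1 uM. Cytopathic effect scored daily. EC50 is the concentration that reduces CPE by 50% once CPE is complete in untreated infected controls.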

Data set [6] concerns MT4. The data set can be described thus: (§3) Compound was tested for antiviral activity against the MT-4 cell lines infected with HIV-1. Format: functional, cell-based. As to conditions: Homo sapiens. In short, it runs like this: (§4)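 MT-4 cells infected with 50 TCID50 HIV-1 IIIB for 30 min, washed twice, then cultured 5 days with graded compound concentrations. Protection from virus-induced cytopathogenicity read by MTT reduction to formazan. EC50 taken from median effect plot of dose-effect data.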

The test system of data set [7] is MT4. Described as §3. The settings on record: Homo sapiens. In kind it is functional. The gist of the method: as §4
For data set [8], the system named is MRC5. The data set can be described thus: (§5) Compound was tested for antiviral activity against the MRC-5 cells infected with HSV-1. In kind it is functional. The settings on record: Homo sapiens. In short, it runs like this: as §2
Data set [9] has as its system MRC5. The description is as §5. Format: functional, cell-based. The settings on record: Homo sapiens. In short, it runs like this:
as §2

In data set [10] the test system is Vero. Description: (§6) Compound was tested for antiviral activity against the Vero cells infected with HSV-1. In kind it is functional, cell-based. The settings on record: Chlorocebus sabaeus. In short, it runs like this: as §2
The subject of data set [11] is Vero. The data set is described as §6. Format: functional. As to conditions: Chlorocebus sabaeus.
Data set [12] deals with Vero. The data set can be described thus: Compound was tested for antiviral activity against the Vero cells infected with HSV-2. Format: functional, cell-based. As to conditions: Chlorocebus sabaeus. In short, it runs like this: as §2
Data set [13] can be described thus: Percent decomposition in water at specified pH 7.2. As to conditions: buffer.
Data set [14] is described as follows: Half-life in RPMI1640 medium. Format: ADME.

Each structure is given as a SMILES string. Where only a bound is given, the exact number is not on record here.

Regarding `Nc1ncnc2c1ncn2CCOCP(=O)(OCCSC(=O)c1ccccc1)OCCSC(=O)c1ccccc1`, the half-life in [1] is 25.7 h. For the same compound, the log partition coefficient (logP) in [2] (read-out: logP) is 3.93. Also, the concentration for a half-maximal effect (EC50) amounted to 0.05 µM in the data set with CEM-SS [3]; 4.75 µM in the data set on MRC5 [5]; 0.41 µM in the data set on MT4 [6]; 3.48 µM with MRC5 [9]; 2.56 µM in the data set with Vero [10]; 2.89 µM in the data set on Vero [12]. In addition, the CC50 in the data set on CEM-SS [4] amounted to 3.9 µM; in the data set on MT4 [7], 2.4 µM; in the data set with MRC5 [8], 18.7 µM; in the data set with Vero [11] it was 12.7 µM. Besides, the percent decomposition in [13] stood at 1.7%.
Regarding `Nc1ncnc2c1ncn2CCOCP(=O)(OCCSSCCO)OCCSSCCO`, the half-life in data set [14] was > 24 h; in data set [1], 38.4 h. The lipophilicity (logP) in data set [2] (read-out: logP) was 0.21. Further, the EC50 was 2 µM in the data set on CEM-SS [3]; 26.5 µM with MRC5 [5]; 6.9 µM with MT4 [6]; 32.3 µM with MRC5 [9]; 22.3 µM in the data set with Vero [10]; 27.4 µM in the data set on Vero [12]. The CC50 in the data set with CEM-SS [4] is 67 µM; with MT4 [7] it was 50 µM; in the data set with MRC5 [8] it was > 100 µM; in the data set on Vero [11], > 100 µM. In addition, in [13], the percent decomposition worked out at 13.9%.
For `CC(C)(C)C(=O)OCOP(=O)(COCCn1cnc2c(N)ncnc21)OCOC(=O)C(C)(C)C` [ADEFOVIR DIPIVOXIL], the half-life in data set [14] and in data set [1] was 5 h throughout. Moreover, the lipophilicity (logP) in data set [2] (read-out: logP) was 2.48. Further, the EC50 in the data set with CEM-SS [3] came to 0.04 µM; with MRC5 [5], 0.91 µM; with MT4 [6] it was 0.08 µM; with MRC5 [9], 1.23 µM; in the data set with Vero [10], 0.87 µM; with Vero [12] it was 1.15 µM. Further, the CC50 with CEM-SS [4] amounted to 4.4 µM; in the data set with MT4 [7] it was 0.74 µM; in the data set on MRC5 [8], 15.7 µM; in the data set on Vero [11], 22.6 µM. Also, the percent decomposition in data set [13] was determined as 32.7%.
As to `Nc1ncnc2c1ncn2CCOCP(=O)(O)OCCSC(=O)c1ccccc1`, the half-life in data set [1] is 64.8 h.
The same measure, in the same setting: under `CC(C)(C)C(=O)SCCOP(=O)(O)COCCn1cnc2c(N)ncnc21` stands 230 h.
Compound `CC(C)C(=O)SCCOP(=O)(O)COCCn1cnc2c(N)ncnc21` gave a half-life in data set [1] of 28.8 h.
As for `CC(C)(C)C(=O)SCCOP(=O)(COCCn1cnc2c(N)ncnc21)OCCSC(=O)C(C)(C)C`, in data set [1], the half-life came out at 81.6 h. Also, the logP in data set [2] (read-out: logP) was 3.41. Also, the EC50 was 0.03 µM with CEM-SS [3]; 0.97 µM in the data set on MRC5 [5]; 0.65 µM in the data set with MT4 [6]; 1.43 µM in the data set on MRC5 [9]; 1.07 µM with Vero [10]; 1.12 µM with Vero [12]. The CC50 in the data set with CEM-SS [4] is 5.8 µM; with MT4 [7], 15 µM; with MRC5 [8], 48.5 µM; with Vero [11], 36.8 µM. For the same compound, in data set [13], the percent decomposition stood at 3%.
Consider `CC(=O)SCCOP(=O)(O)COCCn1cnc2c(N)ncnc21`, for which, in data set [1], the half-life was 19.2 h.
For `Nc1ncnc2c1ncn2CCOCP(=O)(O)O` [ADEFOVIR], the log partition coefficient (logP) in data set [2] was -4.11. For the same compound, the EC50 with CEM-SS [3] is 0.42 µM; in the data set with MRC5 [5], 33.5 µM; with MT4 [6] it was > 10 µM; in the data set with MRC5 [9], 29.7 µM; in the data set on Vero [10], 38.5 µM; with Vero [12], 32.7 µM. Besides, the 50% cytotoxic concentration (CC50) was > 10 µM with CEM-SS [4], > 10 µM in the data set on MT4 [7], > 100 µM with MRC5 [8] and > 100 µM in the data set with Vero [11].
Take `CC(=O)SCCOP(=O)(COCCn1cnc2c(N)ncnc21)OCCSC(C)=O`: the results for the half-life in [14] and in data set [1] were > 24 h and 3.7 h, respectively. The lipophilicity (logP) in data set [2] (read-out: logP) was found to be 0.32. Besides, the concentration giving a half-maximal response (EC50) in the data set with CEM-SS [3] stood at 0.1 µM; in the data set with MRC5 [5] it was 8.9 µM; with MT4 [6], 1.1 µM; in the data set with MRC5 [9], 12.6 µM; with Vero [10], 14.2 µM; in the data set on Vero [12], 10.2 µM. Further, the CC50 with CEM-SS [4] was determined as 23 µM; in the data set on MT4 [7] it was 7.6 µM; with MRC5 [8], 148 µM; in the data set on Vero [11] it was 126 µM. The compound further registered a percent decomposition in [13] of 4%.
`CC(C)C(=O)SCCOP(=O)(COCCn1cnc2c(N)ncnc21)OCCSC(=O)C(C)C` showed a half-life in [1] of 8.3 h. The logP in data set [2] (read-out: logP) amounted to 2.31. The EC50 in the data set with CEM-SS [3] came to 0.09 µM; with MRC5 [5], 1.2 µM; in the data set on MT4 [6], 0.51 µM; in the data set with MRC5 [9] it was 1.69 µM; in the data set on Vero [10], 1.35 µM; with Vero [12], 1.14 µM. Also, the CC50 with CEM-SS [4] worked out at 13 µM; in the data set on MT4 [7], 3.8 µM; in the data set with MRC5 [8] it was 30.2 µM; in the data set on Vero [11], 23 µM. The compound further displayed a percent decomposition in data set [13] of 1.6%.

A word on the half-life: it is the time needed for the level to fall by half in the phase considered. Low readings indicate fast loss, high ones slow loss. As a reminder, the logP is the decadic logarithm of the partition coefficient of the neutral form, usually between octanol and water. In general, EC50 refers to the midpoint of the concentration-response curve. A high value points to weaker potency. The term CC50 denotes the concentration giving 50% cytotoxicity. A lower CC50 goes with harm at low concentration.
